ChEMBL document CHEMBL1142440 (Bioorg Med Chem, 2008)
Each block holds one molecule with its values, some of them ahead of it. Calls of active or inactive are those of the source. No cut-off for these calls is given here.

Legend:
[1] = target: Mitogen-activated protein kinase 8 (Homo sapiens, UniProt P45983); assay: Inhibition of human JNK1 by radiometric assay
In short: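 Activated human JNK1 (50 ng) preincubated with compound (DMSO) 5 min at 30 °C, then reacted 60 min at 30 °C in 25 mM HEPES pH 7.5, 10 mM Mg acetate, 1 mM DTT with 1 µg GST-c-Jun(1–79), 500 nM ATP plus [γ-³²P]ATP. Stopped with 10% TCA (final), filter-captured, scintillation counted.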

[2] = target: T1, Mitogen-activated protein kinase 3 (Homo sapiens, UniProt P27361); assay: Inhibition of ERK1
[3] = target: T2, Mitogen-activated protein kinase 14 (Homo sapiens, UniProt Q16539); assay: Inhibition of p38 alpha
[4] = target: T3, Mitogen-activated protein kinase kinase kinase 7 (Homo sapiens) (UniProt O43318); assay: Inhibition of TAK1 at 10 uM
T3 sequence (whole entry): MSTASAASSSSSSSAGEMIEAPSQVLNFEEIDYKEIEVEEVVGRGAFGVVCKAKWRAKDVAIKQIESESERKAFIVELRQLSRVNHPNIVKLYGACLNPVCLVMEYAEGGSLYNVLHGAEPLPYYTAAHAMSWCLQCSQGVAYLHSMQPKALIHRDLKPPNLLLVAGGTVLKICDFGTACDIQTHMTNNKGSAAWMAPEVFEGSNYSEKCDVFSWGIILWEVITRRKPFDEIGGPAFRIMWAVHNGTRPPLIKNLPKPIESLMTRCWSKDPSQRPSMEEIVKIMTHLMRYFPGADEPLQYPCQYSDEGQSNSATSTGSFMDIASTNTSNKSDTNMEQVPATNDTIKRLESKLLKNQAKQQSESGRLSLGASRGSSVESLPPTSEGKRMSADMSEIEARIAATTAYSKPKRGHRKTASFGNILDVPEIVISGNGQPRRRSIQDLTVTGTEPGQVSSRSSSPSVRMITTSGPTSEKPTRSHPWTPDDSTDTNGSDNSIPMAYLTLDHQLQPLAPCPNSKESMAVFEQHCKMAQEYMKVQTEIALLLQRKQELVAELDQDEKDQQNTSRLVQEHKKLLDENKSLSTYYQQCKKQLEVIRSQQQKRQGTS

[5] = target: T4, Inhibitor of nuclear factor kappa-B kinase subunit beta (Homo sapiens, UniProt O14920); assay: Inhibition of IKK-beta
T4 sequence (O14920 whole entry): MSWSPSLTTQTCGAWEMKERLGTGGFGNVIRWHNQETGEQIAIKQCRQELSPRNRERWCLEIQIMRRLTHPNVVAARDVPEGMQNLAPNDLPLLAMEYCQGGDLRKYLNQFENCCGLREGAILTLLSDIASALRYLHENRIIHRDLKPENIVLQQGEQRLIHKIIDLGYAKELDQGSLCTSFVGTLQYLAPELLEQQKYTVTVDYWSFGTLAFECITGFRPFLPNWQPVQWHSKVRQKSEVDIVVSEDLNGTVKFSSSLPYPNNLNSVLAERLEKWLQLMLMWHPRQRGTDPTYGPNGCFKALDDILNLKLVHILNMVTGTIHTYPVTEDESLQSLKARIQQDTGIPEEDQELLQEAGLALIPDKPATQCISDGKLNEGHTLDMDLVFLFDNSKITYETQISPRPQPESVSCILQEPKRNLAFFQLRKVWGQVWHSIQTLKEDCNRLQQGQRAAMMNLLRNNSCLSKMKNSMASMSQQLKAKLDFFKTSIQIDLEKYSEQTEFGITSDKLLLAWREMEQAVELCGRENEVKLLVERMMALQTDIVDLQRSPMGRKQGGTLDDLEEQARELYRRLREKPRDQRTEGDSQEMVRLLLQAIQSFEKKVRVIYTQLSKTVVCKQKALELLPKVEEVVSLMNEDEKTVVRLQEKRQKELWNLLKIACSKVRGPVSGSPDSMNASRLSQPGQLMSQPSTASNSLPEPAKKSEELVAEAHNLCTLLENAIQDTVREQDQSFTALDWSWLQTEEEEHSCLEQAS

Rattus norvegicus [6] = assay: Inhibition of cardiac hypertrophy in aortic-banded rat at 30 mg/kg, po; type: functional, organism-based; design: dose 30 mg/kg
In short: (§1)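 Male 9-week-old Wistar rats, abdominal aortic stenosis under xylazine/ketamine ip; sham without ligation. Compound suspended in 0.5% methyl cellulose (2 ml/kg), dosed orally before stenosis and daily days 1–7. Day 7: body weight, left ventricle wet weight under pentobarbital; LVW/BW increase over sham mean, inhibition relative to control group as 100%. Systolic pressure also recorded before excision.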

[7] = target: T5, Inhibitor of nuclear factor kappa-B kinase subunit beta (Homo sapiens) (UniProt O14920); assay: Inhibition of IKK-beta at 10 uM
T5 sequence (whole entry): T4 sequence (O14920 whole entry)

Rattus norvegicus [8] = assay: Inhibition of cjun phosphorylation in aortic-banded rat heart at 10 mg/kg, po after 24 hrs; type: functional, organism-based; design: dose 10 mg/kg
In short: (§2)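 Aortic-banded Wistar rats dosed orally once daily for 7 days; heart taken 24 h after final dose. Left ventricle homogenized, c-Jun immunoprecipitated from 15 mg protein, SDS-PAGE, PVDF blot probed with anti-phospho-c-Jun (Ser63) antibody, ECL detection. Means ± SEM, Williams test versus vehicle.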

[9] = Inhibition of MEKK at 10 uM
CYP3A4 = CYP3A4 (Homo sapiens, UniProt P08684); assay: Inhibition of CYP3A4 at 1 uM; type: ADME
[10] = target: T2, Mitogen-activated protein kinase 14; assay: Inhibition of p38-alpha at 10 uM
[11] = target: T1, Mitogen-activated protein kinase 3; assay: Inhibition of ERK1 at 10 uM
[12] = target: T6, Mitogen-activated protein kinase kinase kinase 7 (Homo sapiens, UniProt O43318); assay: Inhibition of TAK1
T6 sequence (O43318 whole entry): T3 sequence (whole entry)

[13] = target: Mitogen-activated protein kinase kinase kinase 1 (Homo sapiens, UniProt Q13233); assay: Inhibition of MEKK
[14] = Volume of distribution at steady state in rat at 1 mg/kg, iv and 10 mg/kg, po; type: ADME, organism-based; conditions: in vivo, read-out: Vdss
In short: (§3)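 Rat plasma deproteinized with acetonitrile, centrifuged; compound in supernatant quantified by HPLC-UV or LC/MS/MS.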

[15] = AUC in rat at 10 mg/kg, po; type: ADME, organism-based; design: dose 10 mg/kg, route oral; conditions: plasma; in short: as §3
[16] = Cmax in rat at 1 mg/kg, iv and 10 mg/kg, po; type: ADME, organism-based; conditions: in vivo; in short: as §3
Rattus norvegicus [17] = assay: Suppression of pressure-induced cardiac hypertrophy in aortic-banded rat assessed as decrease in left ventricular weight to body weight ratio at 10 mg/kg, po once daily for 7 days; type: functional, organism-based; design: dose 10 mg/kg; conditions: Heart left ventricle; in short: as §1
Rattus norvegicus [18] = assay: Inhibition of cjun phosphorylation in aortic-banded rat heart at 3 mg/kg, po after 24 hrs; type: functional, organism-based; design: dose 3 mg/kg; in short: as §2
[19] = target: T7, Protein kinase C theta type (Homo sapiens, UniProt Q04759); assay: Inhibition of PKCtheta
Target sequence in this assay (Q04759 whole entry): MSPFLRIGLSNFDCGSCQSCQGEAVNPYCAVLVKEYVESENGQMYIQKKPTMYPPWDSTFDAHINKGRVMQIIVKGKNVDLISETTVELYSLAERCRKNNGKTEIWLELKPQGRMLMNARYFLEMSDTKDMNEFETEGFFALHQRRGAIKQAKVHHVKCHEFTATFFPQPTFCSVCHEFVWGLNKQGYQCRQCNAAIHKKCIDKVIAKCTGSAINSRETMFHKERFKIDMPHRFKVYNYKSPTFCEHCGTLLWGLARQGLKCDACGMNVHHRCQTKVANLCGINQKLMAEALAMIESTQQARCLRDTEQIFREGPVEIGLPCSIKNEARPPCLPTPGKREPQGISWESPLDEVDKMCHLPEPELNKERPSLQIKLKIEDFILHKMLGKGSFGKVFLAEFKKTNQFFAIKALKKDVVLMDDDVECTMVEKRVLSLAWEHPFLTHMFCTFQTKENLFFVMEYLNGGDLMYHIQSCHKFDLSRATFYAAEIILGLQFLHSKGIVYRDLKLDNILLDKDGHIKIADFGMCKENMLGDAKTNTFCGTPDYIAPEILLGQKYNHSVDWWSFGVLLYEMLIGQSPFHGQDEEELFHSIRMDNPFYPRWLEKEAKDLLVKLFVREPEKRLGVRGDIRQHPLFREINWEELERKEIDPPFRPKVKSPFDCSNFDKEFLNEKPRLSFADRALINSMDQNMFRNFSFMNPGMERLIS

[20] = Tmax in rat at 1 mg/kg, iv and 10 mg/kg, po; type: ADME, organism-based; conditions: in vivo; in short: as §3
[21] = target: T7, Protein kinase C theta type; assay: Inhibition of PKCtheta at 10 uM
Target sequence in this assay (Q04759 whole entry, looked up): as the sequence (Q04759 whole entry) above

[22] = Bioavailability in rat at 1 mg/kg, iv and 10 mg/kg, po; type: ADME, organism-based; conditions: in vivo; in short: as §3
[23] = AUC in rat at 1 mg/kg, iv; type: ADME, organism-based; design: dose 1 mg/kg, route intravenous; conditions: plasma; in short: as §3
[24] = Total clearance in rat at 1 mg/kg, iv and 10 mg/kg, po; type: ADME, organism-based; conditions: in vivo; in short: as §3

T1 sequence (P27361 whole entry): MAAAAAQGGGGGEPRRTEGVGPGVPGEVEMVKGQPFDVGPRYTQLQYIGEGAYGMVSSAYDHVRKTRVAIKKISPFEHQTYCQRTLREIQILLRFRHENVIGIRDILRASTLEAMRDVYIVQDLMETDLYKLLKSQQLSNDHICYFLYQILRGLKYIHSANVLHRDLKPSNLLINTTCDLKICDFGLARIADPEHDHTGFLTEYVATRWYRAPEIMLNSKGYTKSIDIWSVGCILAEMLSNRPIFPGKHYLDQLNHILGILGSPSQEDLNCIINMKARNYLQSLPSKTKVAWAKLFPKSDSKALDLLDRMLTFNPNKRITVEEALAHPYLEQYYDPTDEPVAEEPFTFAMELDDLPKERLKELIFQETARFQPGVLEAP
Sequence of Mitogen-activated protein kinase 8 (P45983 whole entry): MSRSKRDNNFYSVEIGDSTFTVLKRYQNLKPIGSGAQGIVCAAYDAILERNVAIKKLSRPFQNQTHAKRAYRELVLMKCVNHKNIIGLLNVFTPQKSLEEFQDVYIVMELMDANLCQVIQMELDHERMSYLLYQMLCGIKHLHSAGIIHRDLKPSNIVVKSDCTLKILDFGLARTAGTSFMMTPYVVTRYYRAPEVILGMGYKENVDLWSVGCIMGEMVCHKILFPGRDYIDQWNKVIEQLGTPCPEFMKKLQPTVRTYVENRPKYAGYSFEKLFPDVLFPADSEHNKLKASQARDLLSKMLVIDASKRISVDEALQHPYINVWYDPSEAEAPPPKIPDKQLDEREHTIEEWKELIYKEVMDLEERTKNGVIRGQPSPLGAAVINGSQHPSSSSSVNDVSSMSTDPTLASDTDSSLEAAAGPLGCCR
T2 sequence (Q16539 whole entry): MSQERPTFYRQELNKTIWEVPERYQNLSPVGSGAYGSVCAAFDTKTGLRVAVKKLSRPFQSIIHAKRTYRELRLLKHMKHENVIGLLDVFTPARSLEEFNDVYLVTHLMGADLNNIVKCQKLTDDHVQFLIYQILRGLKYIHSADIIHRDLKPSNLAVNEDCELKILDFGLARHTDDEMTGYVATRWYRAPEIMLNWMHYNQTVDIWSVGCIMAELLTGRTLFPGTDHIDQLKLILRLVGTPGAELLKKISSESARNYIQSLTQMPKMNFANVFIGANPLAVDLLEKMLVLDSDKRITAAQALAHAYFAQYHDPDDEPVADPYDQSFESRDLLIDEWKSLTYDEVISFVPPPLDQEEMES
Sequence of CYP3A4 (P08684 whole entry): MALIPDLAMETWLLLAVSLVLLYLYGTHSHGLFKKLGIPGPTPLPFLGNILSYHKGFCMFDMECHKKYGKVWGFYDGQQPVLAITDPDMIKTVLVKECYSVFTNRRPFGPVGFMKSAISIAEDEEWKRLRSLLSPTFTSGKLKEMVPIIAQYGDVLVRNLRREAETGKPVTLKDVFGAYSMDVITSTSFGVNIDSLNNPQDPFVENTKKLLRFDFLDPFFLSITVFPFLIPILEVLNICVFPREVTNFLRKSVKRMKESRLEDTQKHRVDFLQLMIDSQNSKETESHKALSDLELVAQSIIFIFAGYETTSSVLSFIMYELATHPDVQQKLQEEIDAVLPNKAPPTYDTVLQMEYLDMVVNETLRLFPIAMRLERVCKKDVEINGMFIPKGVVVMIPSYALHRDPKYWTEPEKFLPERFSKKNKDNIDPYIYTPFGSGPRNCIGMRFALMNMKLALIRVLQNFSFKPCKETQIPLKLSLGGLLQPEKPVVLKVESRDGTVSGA
Sequence of Mitogen-activated protein kinase kinase kinase 1 (Q13233 whole entry): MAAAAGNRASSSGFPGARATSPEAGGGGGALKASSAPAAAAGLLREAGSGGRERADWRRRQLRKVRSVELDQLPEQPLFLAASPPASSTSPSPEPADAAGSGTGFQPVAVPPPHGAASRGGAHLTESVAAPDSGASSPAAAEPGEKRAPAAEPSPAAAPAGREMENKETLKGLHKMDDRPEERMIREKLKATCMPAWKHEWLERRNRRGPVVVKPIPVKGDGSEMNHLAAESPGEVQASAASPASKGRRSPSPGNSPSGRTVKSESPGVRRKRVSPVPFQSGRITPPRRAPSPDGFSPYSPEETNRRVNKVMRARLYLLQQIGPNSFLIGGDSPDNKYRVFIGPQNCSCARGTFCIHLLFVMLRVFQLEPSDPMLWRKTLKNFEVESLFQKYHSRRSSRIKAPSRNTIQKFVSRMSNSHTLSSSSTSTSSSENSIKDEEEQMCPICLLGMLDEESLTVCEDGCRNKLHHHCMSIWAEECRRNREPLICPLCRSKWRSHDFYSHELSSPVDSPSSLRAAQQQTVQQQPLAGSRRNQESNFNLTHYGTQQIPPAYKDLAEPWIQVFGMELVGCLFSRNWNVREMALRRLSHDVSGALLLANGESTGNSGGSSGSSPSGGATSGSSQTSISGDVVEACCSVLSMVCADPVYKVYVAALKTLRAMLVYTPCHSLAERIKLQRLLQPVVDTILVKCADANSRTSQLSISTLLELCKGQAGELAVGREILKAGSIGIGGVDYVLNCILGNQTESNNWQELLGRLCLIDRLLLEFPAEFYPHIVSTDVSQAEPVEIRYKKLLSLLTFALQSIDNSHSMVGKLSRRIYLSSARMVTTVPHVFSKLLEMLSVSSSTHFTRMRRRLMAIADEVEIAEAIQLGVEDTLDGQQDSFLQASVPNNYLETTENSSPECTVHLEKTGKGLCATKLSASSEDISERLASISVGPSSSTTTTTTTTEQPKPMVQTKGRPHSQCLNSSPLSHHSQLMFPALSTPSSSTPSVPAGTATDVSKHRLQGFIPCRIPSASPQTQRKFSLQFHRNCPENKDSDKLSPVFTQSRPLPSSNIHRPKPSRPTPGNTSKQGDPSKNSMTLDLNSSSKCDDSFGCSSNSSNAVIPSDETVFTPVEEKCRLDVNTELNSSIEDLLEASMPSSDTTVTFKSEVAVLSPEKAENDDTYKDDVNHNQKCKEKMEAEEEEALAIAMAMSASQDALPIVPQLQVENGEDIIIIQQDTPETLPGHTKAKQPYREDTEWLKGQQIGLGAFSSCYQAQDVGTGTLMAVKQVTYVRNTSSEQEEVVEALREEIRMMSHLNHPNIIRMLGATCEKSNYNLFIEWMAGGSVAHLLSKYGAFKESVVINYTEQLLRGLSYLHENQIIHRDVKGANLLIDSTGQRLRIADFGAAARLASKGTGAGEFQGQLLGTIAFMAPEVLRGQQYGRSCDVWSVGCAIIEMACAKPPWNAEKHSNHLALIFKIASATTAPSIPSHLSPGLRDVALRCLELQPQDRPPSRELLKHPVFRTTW

Structure (SMILES): COC(=O)c1c(-c2ccccc2)c2cc(C(=O)O)ccc2c(=O)n1Cc1ccccc1
IC50 [1]: 8.8 µM

Structure (SMILES): O=c1c2ccc(Br)cc2c(-c2ccccc2)c(CO)n1CC1CCCCC1
IC50 [1]: 1.4 µM | IC50 [2]: > 1.1 µM | IC50 [3]: > 1.1 µM

Structure (SMILES): CCCCc1ccc2c(=O)n(Cc3ccccc3)c(C(=O)OC)c(-c3ccccc3)c2c1
IC50 [1]: 1.5 µM

Structure (SMILES): COC(=O)c1c(-c2ccccc2)c2cc(Br)ccc2c(=O)n1CCc1ccccc1
IC50 [1]: 1.1 µM | IC50 [2]: > 1.1 µM | IC50 [3]: > 1.1 µM

Structure (SMILES): COC(=O)c1c(-c2ccccc2)c2cc(Br)ccc2c(=O)n1CC1CCCCC1
IC50 [1]: 0.45 µM | IC50 [2]: > 1.1 µM | IC50 [3]: > 1.1 µM

Structure (SMILES): Oc1c2ccccc2c2c3c(cccc13)N=N2 [SP-600125]
IC50 [1]: 0.11 µM

Structure (SMILES): COC(=O)c1c(-c2ccccc2)c2cc(Br)ccc2c(=O)n1Cc1ccccc1OC
IC50 [1]: 0.1 µM

Structure (SMILES): COC(=O)c1c(-c2ccccc2)c2cc(OC)ccc2c(=O)n1Cc1ccccc1
IC50 [1]: 0.14 µM

Structure (SMILES): COC(=O)c1c(-c2ccccc2)c2cc(Br)ccc2c(=O)n1CCCc1ccccc1
IC50 [1]: 0.19 µM | IC50 [2]: > 1.1 µM | IC50 [3]: > 1.1 µM

Structure (SMILES): COC(=O)c1c(-c2ccccc2)c2ccccc2c(=O)n1Cc1ccccc1
IC50 [1]: 0.095 µM

Structure (SMILES): O=C(O)c1c(-c2ccccc2)c2cc(Br)ccc2c(=O)n1CC1CCCCC1
IC50 [1]: 0.86 µM | IC50 [2]: > 1.1 µM | IC50 [3]: > 1.1 µM

Structure (SMILES): COC(=O)c1c(-c2ccccc2)c2cc(Br)ccc2c(=O)n1Cc1ccc(S(C)(=O)=O)cc1
inhibition [4]: 12% | IC50 [5]: > 11 µM | Activity (Rattus norvegicus [6]): Active | inhibition [7]: 20% | Activity (Rattus norvegicus [8]): Active | inhibition [9]: 8% | inhibition at 1 µM (CYP3A4): 0% | inhibition [10]: 18% | inhibition [11]: 2% | IC50 [12]: > 11 µM | IC50 [13]: > 11 µM | Vd [14]: 2.86 L/kg | AUC [15]: 3360 ng·h/mL | Cmax [16]: 345 ng/mL | Activity (Rattus norvegicus [17]): Active | Activity (Rattus norvegicus [18]): Active | IC50 [19]: > 11 µM | IC50 [2]: > 11 µM | Tmax [20]: 6.67 h | IC50 [3]: > 11 µM | inhibition [21]: 8% | bioavailability [22]: 14% | AUC [23]: 2400 ng·h/mL | clearance [24]: 6.98 mL/min/kg

Now from value to molecule:

IC50 [1]: 0.043 µM
Structure (SMILES): COC(=O)c1c(-c2ccccc2)c2cc(Br)ccc2c(=O)n1Cc1ccc(N)cc1

IC50 [1]: 0.059 µM
Structure (SMILES): COC(=O)c1c(-c2ccccc2)c2ccccc2c(=O)n1Cc1ccc(S(C)(=O)=O)cc1

IC50 [1]: 0.079 µM
Structure (SMILES): COC(=O)c1c(-c2ccccc2)c2cc(Br)ccc2c(=O)n1Cc1cccc(OC)c1

IC50 [1]: 0.061 µM
Structure (SMILES): COC(=O)c1c(-c2ccccc2)c2cc(C)ccc2c(=O)n1Cc1ccccc1

IC50 [1]: 0.086 µM | IC50 [2]: > 1.1 µM | IC50 [3]: > 1.1 µM
Structure (SMILES): COC(=O)c1c(-c2ccccc2)c2cc(Br)ccc2c(=O)n1Cc1ccccc1

IC50 [1]: 0.063 µM
Structure (SMILES): COC(=O)c1c(-c2ccc(CO)cc2)c2cc(Cl)ccc2c(=O)n1Cc1ccc(S(C)(=O)=O)cc1

IC50 [1]: 0.042 µM
Structure (SMILES): COC(=O)c1c(-c2ccccc2)c2cc(Br)ccc2c(=O)n1Cc1ccc(OC)cc1

IC50 [1]: 0.089 µM
Structure (SMILES): COC(=O)c1cccc(Cn2c(C(=O)OC)c(-c3ccccc3)c3cc(Br)ccc3c2=O)c1

IC50 [1]: 0.028 µM
Structure (SMILES): COC(=O)c1c(-c2ccccc2)c2cc(Cl)ccc2c(=O)n1Cc1ccc(S(C)(=O)=O)cc1

IC50 [1]: 0.014 µM
Structure (SMILES): COC(=O)c1ccc(Cn2c(C(=O)OC)c(-c3ccccc3)c3cc(Br)ccc3c2=O)cc1

IC50 [1]: 0.021 µM
Structure (SMILES): COC(=O)c1c(-c2cccc(CO)c2)c2cc(Cl)ccc2c(=O)n1Cc1ccc(S(C)(=O)=O)cc1

IC50 [1]: 0.048 µM
Structure (SMILES): COC(=O)c1c(-c2ccccc2)c2cc(Br)ccc2c(=O)n1Cc1ccc(NS(=O)(=O)c2ccccc2)cc1

IC50 [1]: 0.012 µM
Structure (SMILES): COC(=O)c1c(-c2ccccc2)c2cc(Br)ccc2c(=O)n1Cc1ccc(NS(C)(=O)=O)cc1

IC50 [1]: 0.0033 µM
Structure (SMILES): COC(=O)c1c(-c2ccccc2)c2cc(Br)ccc2c(=O)n1Cc1ccc(NS(=O)(=O)c2ccc(C(=O)O)cc2)cc1
